PAD4 inh = blocks human protein arginine deiminase 4; recombinant PAD4, RCA probe fluorescence polarization; Q9UM07; AID 485272; inhibition, % at 6.36 µM; 330,000 compounds, 0.41% hits;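 active = percent inhibition above a cutoff equal to the mean of all tested compounds plus 3 SD, cut at about 15% in these data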;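 note: 0% = PAD4 with RCA probe and DMSO and 100% = probe without PAD4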
TDP2 absorb = blocks human TDP2 phosphodiesterase activity; recombinant TDP2, T5PNP hydrolysis, p-nitrophenol absorbance 415 nm; O95551; 370,000 compounds, 0.34% hits; inhibition, % at 12.8 µM;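 active = inhibition above the mean of all tested compounds plus 3 SD, set per campaign, cut at about 25% in these data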;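 note: 0% = DMSO with enzyme and 100% = buffer with substrate but no TDP2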
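Test system: Human TDP2 enzyme | Reagent: 5 mM T5PNP | Compound dosing: 12.8 µM single point, 1% DMSO | Incubation: Enzyme reaction with compound for 2 h at 37 °C | Technique: p-Nitrophenol epi absorbance | Read-out: % inhibition relative to enzyme-containing and enzyme-free wells | Benchmarks: High control without enzyme, low control DMSO plus TDP2 | Replicates: Singlicate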
PRMT1 FP inh = PRMT1 (human) inhibition, primary screen; Q99873; recombinant PRMT1, activity-based probe fluorescence polarization; inhibition, % at 2.79 µM; 370,000 compounds, 1.3% hits; AID 652257;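 active = inhibition above about 21% made by adding two undisclosed values, limit read from the data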
Apaf1 inhib = blocks human Apaf-1 apoptosome activity. O14727. 330,000 compounds, 0.71% hits. AID 489030. reconstituted apoptosome caspase-3 activity, DEVD-Rh110 fluorescence. inhibition, % at 20 µM; active = inhibition of at least 40% at 20 µM;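 note: plate controls were DMSO wells for no effect and DEVD-CHO caspase inhibitor wells for full effect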
Target sequence (O14727 whole entry, looked up): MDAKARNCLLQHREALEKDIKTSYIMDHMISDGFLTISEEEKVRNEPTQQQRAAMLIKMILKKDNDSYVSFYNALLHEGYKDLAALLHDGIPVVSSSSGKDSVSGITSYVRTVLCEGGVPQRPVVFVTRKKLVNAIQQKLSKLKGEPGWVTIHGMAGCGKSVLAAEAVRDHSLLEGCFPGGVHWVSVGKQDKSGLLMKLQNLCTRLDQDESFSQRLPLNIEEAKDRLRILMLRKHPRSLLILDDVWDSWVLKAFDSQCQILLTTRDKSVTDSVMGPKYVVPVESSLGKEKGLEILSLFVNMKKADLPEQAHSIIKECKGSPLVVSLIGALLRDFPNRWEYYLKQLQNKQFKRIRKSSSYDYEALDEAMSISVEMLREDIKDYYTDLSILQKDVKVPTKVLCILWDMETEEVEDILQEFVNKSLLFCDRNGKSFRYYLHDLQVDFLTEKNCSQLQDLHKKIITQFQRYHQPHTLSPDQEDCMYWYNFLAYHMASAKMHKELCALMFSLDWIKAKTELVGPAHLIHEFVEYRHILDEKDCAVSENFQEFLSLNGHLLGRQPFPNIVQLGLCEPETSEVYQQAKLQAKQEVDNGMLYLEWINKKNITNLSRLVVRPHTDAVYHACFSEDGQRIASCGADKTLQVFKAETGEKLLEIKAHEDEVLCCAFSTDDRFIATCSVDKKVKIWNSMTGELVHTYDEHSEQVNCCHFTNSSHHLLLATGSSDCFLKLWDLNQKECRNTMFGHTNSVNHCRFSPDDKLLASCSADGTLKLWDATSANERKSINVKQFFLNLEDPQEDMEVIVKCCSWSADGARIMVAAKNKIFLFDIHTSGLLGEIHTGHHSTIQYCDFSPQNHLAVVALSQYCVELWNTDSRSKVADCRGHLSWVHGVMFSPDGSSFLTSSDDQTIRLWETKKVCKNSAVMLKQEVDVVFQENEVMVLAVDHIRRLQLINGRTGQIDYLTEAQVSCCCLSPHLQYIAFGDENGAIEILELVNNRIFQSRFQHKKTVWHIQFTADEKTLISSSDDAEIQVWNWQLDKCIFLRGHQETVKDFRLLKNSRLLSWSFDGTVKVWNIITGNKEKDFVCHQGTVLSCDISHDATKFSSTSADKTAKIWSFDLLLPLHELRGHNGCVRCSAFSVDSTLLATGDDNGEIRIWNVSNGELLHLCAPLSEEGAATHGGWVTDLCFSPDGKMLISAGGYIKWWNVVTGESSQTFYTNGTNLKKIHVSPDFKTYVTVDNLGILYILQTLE
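Medium: Hepes buffer, pH 7.5 / System: biochemical Apaf-1 apoptosome reconstitution / Measured by: Rh110 fluorescence, excitation 480 nm, emission 540 nm / Times: compound with Apaf-1, dATP, procaspase-3 30 min, then 50 min reaction, room temperature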
GSTO1 counter = counter-screen for RBBP9 inhibitors: inhibitors of human GSTO1. 300,000 compounds, 1.1% hits. inhibition, % at 5.96 µM. recombinant GSTO1, activity-based probe fluorescence polarization. AID 1974. P78417;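 active = inhibition above the campaign mean inhibition plus 3 SD, cut at about 35% in these data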;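 note: 0% = GSTO1-1 with DMSO and 100% = wells lacking GSTO1-1 enzyme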
PAD4 confirm = PAD4 (human) inhibition, confirmed | 1,200 compounds, 28% hits | AID 488796 | recombinant PAD4, RCA probe fluorescence polarization | inhibition, % at 6.36 µM | shares compounds with PAD4 inh;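 active = mean inhibition across replicates above the hit cutoff set by the earlier primary screen, cut at about 15% in these data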;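 note: inhibitors block active-site labeling by the probe so polarization falls; 0% = PAD4 with probe and DMSO and 100% = probe without PAD4 enzyme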
* hit, by the source's call; / = no result shown. A selection: hits, their analogues and other compounds. The true share with any hit is near 2.6%.

SMILES | PAD4 inh | TDP2 absorb | PRMT1 FP inh | Apaf1 inhib | GSTO1 counter | PAD4 confirm
CC1(C(=O)NCc2ccccc2)CSCC(=O)N1Cc1cccs1 (stereo unspecified) | / | -5 | -3 | / | / | /
CC(=O)Nc1ccc(Nc2nc(Cl)nc(Nc3ccc(NC(C)=O)cc3)n2)cc1 | 19* | -4 | -7 | -7 | 5 | 1
O=C(c1ccco1)N(c1ccccn1)c1ccccn1 | -5 | 4 | 2 | 20 | -2 | /
O=C(C[C@H]1CC[C@@H](NS(=O)(=O)c2ccccc2)[C@@H](CO)O1)NCc1ccc(Cl)c(Cl)c1 | / | 3 | 3 | / | / | /
Cc1ccc(NC(=O)CC2S/C(=N/N=C3/NC(=O)CS3)NC2=O)cc1 (stereo unspecified) | -1 | 7 | 5 | 6 | 14 | /
Cc1ccc(C=C2C(=O)c3ccccc3C2=O)o1 | -4 | 10 | 12 | 11 | 24 | /
Nc1ccc(-c2c3ccc(=O)cc-3oc3cc(O)ccc23)cc1C(=O)O | 23* | -15 | 71* | 17 | -2 | 33*
Fc1ccc(Cn2c(SCc3ccc(F)c(C(F)(F)F)c3)nnc2C(F)(F)F)cc1 | 23* | -8 | -1 | 21 | 6 | -3
Cc1cc2nc3c(=O)[nH]c(=S)[nH]c3nc2cc1NC(=O)C(F)(F)F | 41* | 3 | 165* | 2 | 9 | 39*
Cc1nn(-c2cccc(Cl)c2)c2c1C(c1ccncc1)C(C#N)=C(N)O2 (stereo unspecified) | 34* | 22 | 5 | 16 | 7 | 6
Cc1ccc(NC(=O)CCNS(=O)(=O)c2ccc3[nH]c(=O)oc3c2)cc1F | 21* | -6 | -1 | -11 | -1 | 4
Cc1cccc(CN2CCN(c3nc4nonc4nc3NC3CC3)CC2)c1 | 28* | 8 | 3 | -2 | 2 | 6
CCn1c(=O)[nH]c(=O)c2c(N)c(C(=O)c3cc(F)ccc3F)sc21 | -1 | 13 | -2 | -14 | 1 | /
COC(=O)C1CCCN(C(=O)C2CCN(S(=O)(=O)c3ccccc3[N+](=O)[O-])CC2)C1 (stereo unspecified) | / | 9 | 0 | / | / | /
COc1cccc(OC)c1C(=O)Nc1cccnc1 | -3 | -5 | 4 | 5 | 6 | /
CC1(C)Cc2ccccc2C(CSc2ccccc2C(=O)O)=N1 | 20* | 1 | 10 | 27 | 12 | 20*
Fc1ccc(C2CC(c3ccco3)=Nc3ccccc3S2)cc1 (stereo unspecified) | 15* | 9 | 71* | 5 | 2 | 1
CCOC(=O)CN(C(=O)COc1nc(-c2ccccc2)cc(C)c1C#N)c1ccccc1C | 20* | -11 | -3 | 8 | -1 | -8
Cn1c(=O)c(N)c2c3c(c(Br)ccc31)C(=O)c1ccccc1-2 | 106* | 19 | 180* | 22 | 29 | 126*
CN(CC(=O)NC(=O)NC1CCCCC1)CC(=O)Nc1ccccc1C(F)(F)F | / | -3 | -1 | / | / | /
COC(=O)c1cc(NC(=O)Cc2ccc(OC)cc2)cc(C(=O)OC)c1 | 21* | -2 | 5 | 16 | -1 | 17*
Cc1ccc(S(=O)(=O)N2CCCC2C(=O)N2CCN(c3ccccc3)CC2)cc1 (stereo unspecified) | / | 4 | -2 | / | / | /
Cc1ccc(N2C(=O)CSC23C(=O)Nc2ccccc23)cc1 (stereo unspecified) | 16* | -4 | 5 | 4 | 2 | 19*
CCN(CC)C(=O)CC[C@H]1CC[C@]2(CCCN(Cc3cccc4ccccc34)C2)O1 | / | 4 | 1 | / | / | /
c1ccc(CSC2=NNC(c3ccccn3)S2)cc1 (stereo unspecified) | 2 | -32 | -12 | -11 | -14 | /
SMILES | PAD4 inh | TDP2 absorb | PRMT1 FP inh | Apaf1 inhib | GSTO1 counter | PAD4 confirm
COC(=O)[C@@]12C[C@@H](CC(=O)NCC3CCCCC3)C(=O)N(Cc3ccco3)C1=CCC(C)(C)C2 | / | -9 | 0 | / | / | /
C=CCn1c(SCC(=O)Nc2sccc2C(N)=O)nc2ccc(Cl)cc2c1=O | -7 | 2 | 1 | 19 | 9 | /
CC(=O)c1cccc(NC(=O)CSC(=O)c2ccccc2)c1 | 15* | -21 | 49* | -6 | 3 | 18*
CCC(=O)Oc1ccc(-c2cnc3ccccc3n2)cc1 | 20* | -5 | 1 | 9 | 0 | 9
COc1ccccc1CCn1cnc(-c2ccc(F)cc2)c1CC(C)C | / | -3 | 3 | / | / | /
Cc1ccc(NC(=O)c2sc3nc4c(c(-c5ccco5)c3c2N)CCC4)cc1 | -5 | -6 | 6 | 25 | 7 | /
CCN(CC)S(=O)(=O)c1ccc2c(c1)c(=O)c(C(=O)N1CCN(c3ccccn3)CC1)cn2C | 20* | 0 | -1 | 5 | -1 | -4
C#CCOCCOCCOCCNc1nc(N2CCN(C(=O)[C@H](CCC(=O)O)n3cc(C(N)[C@H](C)CC)nn3)CC2)nc(N2CCN(C(=O)[C@H](Cc3cc4ccccc4[nH]3)n3cc(C(N)[C@H](C)CC)nn3)CC2)n1 (stereo partly specified) | 27* | / | / | -6 | 4 | 10
CCN(CC)CCOC(=O)C(c1ccccc1)c1ccccc1 | -2 | 2 | 0 | -3 | 6 | /
C=CCSC1=C(C#N)C(c2ccccc2OC)CC(=O)N1 (stereo unspecified) | 5 | 2 | 17 | -6 | 1 | /
O=C(Nc1ccc(F)cc1)OCCCN1C(=O)CCC12CCCCC2 | / | 0 | -3 | / | / | /
COc1cc2oc(=O)ccc2cc1[C@H](O)[C@@H](O)C(C)(C)O | 45* | -12 | -2 | 2 | / | 2
COc1cc(/C=C2\SC(c3ccc(C)cc3)=NC2=O)cc(OC)c1O | 4 | 7 | 17 | -13 | 14 | /
CCOc1ccc(NC(=O)CN(C)C(=O)CC2CC3CCC2C3)cc1OCC (stereo unspecified) | 45* | 3 | -1 | 32 | 4 | 4
Cc1ccc(SCc2cc(=O)n(C)[nH]2)cc1 | 24* | 15 | 12 | 16 | 53* | 0
CCC(C)(C)NC(=O)C(c1ccc(F)cc1)N(Cc1ccco1)C(=O)c1snc(C(N)=O)c1N (stereo unspecified) | 16* | -13 | 1 | 1 | 7 | 3
O=C(c1ccc(Cl)cc1)N1CCOc2ccccc21 | / | -7 | 1 | / | / | /
CCNc1c2c3c(cccc3n(C)c1=O)C(=O)c1ccccc1-2 | 88* | / | / | 10 | 42* | 91*
O=S1(=O)N[C@H](Cc2ccccc2)COc2cc(N3CCC[C@@H]3CO)ccc21 | / | 3 | 5 | / | / | /
COc1ccc(CC(=O)N2CCN=C2SC)cc1 | 28* | 2 | 1 | -6 | 8 | 4
CC(=O)Nc1ccc(Nc2c3c4c(cccc4n(C)c2=O)C(=O)c2ccccc2-3)cc1 | 19* | -2 | 71* | 2 | 9 | 23*

Assay outcomes deposited in PubChem BioAssay by several laboratories.
